Results from ChEMBL document CHEMBL1806449, “A class of Trp-Trp-AA-OBzl: Synthesis, in vitro anti-proliferation/in vivo anti-tumor evaluation, intercalation-mechanism investigation and 3D QSAR analysis” (Eur J Med Chem, 2011).
Peptide text beside a SMILES is read from it. * marks the point of attachment. OBn = c1ccc(CO*)cc1

Experiments:
HepG2 = experiment: Antiproliferative activity against human HepG2 cells after 48 hrs by MTT assay; assay type: functional, cell-based; conditions: HepG2, 48 h
Mus musculus [1] = experiment: Toxicity in ICR mouse xenografted with mouse S180 cells assessed as effect on brain weight at 8.9 umol/kg; assay type: organism-based, CCRF S-180; conditions: in vivo
In short: (§1)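 S180-bearing male ICR mice (10–12 weeks; 1×10^7 cells s.c. right oxter; 12 per group), daily i.p. 8.9 µmol/kg for seven days starting 24 h after implantation; NS, cytarabine and doxorubicin controls; liver, brain, kidney weights, spleen index and body-weight gain recorded.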

Mus musculus [2] = experiment: Acute toxicity in ICR mouse assessed as apparent changes in any organ at 500 mg/kg, ip administered qd for 7 days; assay type: organism-based; set-up: dose 500 mg/kg, route intraperitoneal; conditions: in vivo, 168 h
CCRF S-180 [3] = experiment: Antitumor activity against mouse S180 cells xenografted in ICR mouse assessed as tumor growth inhibition at 8.9 umol/kg, ip administered 1 day after tumor inoculation qd for 7 days; assay type: functional; conditions: CCRF S-180, ip, read-out: GI
In short: (§2)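 Male ICR mice 10–12 weeks; S180 from ascites serially transplanted weekly; 1×10^7 viable cells in 0.2 ml NS implanted s.c. at right oxter; 24 h later randomized (10 per group); daily i.p. 8.9, 0.89 or 0.089 µmol/kg/day in 0.2 ml NS, 7 days; NS and cytarabine controls; sacrificed 24 h after last dose; inhibition % = [1−(Tw/Cw)]×100.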

Mus musculus [4] = experiment: Toxicity in ICR mouse xenografted with mouse S180 cells assessed as increase in spleen index at 8.9 umol/kg; assay type: organism-based, CCRF S-180; conditions: in vivo; in short: as §1
Mus musculus [5] = experiment: Acute toxicity in ICR mouse assessed as tetanus at 500 mg/kg, ip administered qd for 7 days; assay type: organism-based; set-up: dose 500 mg/kg, route intraperitoneal; conditions: in vivo, 168 h
Mus musculus [6] = experiment: Toxicity in ICR mouse xenografted with mouse S180 cells assessed as increase in body weight at 8.9 umol/kg; assay type: organism-based, CCRF S-180; conditions: in vivo; in short: as §1
Mus musculus [7] = experiment: Acute toxicity in ICR mouse assessed as twitch at 500 mg/kg, ip administered qd for 7 days; assay type: organism-based; set-up: dose 500 mg/kg, route intraperitoneal; conditions: in vivo, 168 h
[8] = Acute toxicity in ip dosed ICR mouse assessed as lethal dose; assay type: organism-based; conditions: in vivo
In short: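 Male ICR mice, 24 weeks old, got a single i.p. injection of 500 mg/kg in 0.2 ml NS (normal saline). They were watched for 7 days for neurotoxic behaviour (tremor, twitch, jumping, tetanus, supination) and for death.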

H22 = experiment: Antiproliferative activity against mouse H22 cells after 48 hrs by MTT assay; assay type: functional, cell-based; conditions: H22, 48 h
Mus musculus [9] = experiment: Toxicity in ICR mouse xenografted with mouse S180 cells assessed as effect on kidney weight at 8.9 umol/kg; assay type: organism-based, CCRF S-180; conditions: in vivo; in short: as §1
B16 = experiment: Antiproliferative activity against mouse B16 cells after 48 hrs by MTT assay; assay type: functional, cell-based; conditions: B16, 48 h
K562 = experiment: Antiproliferative activity against human K562 cells after 48 hrs by MTT assay; assay type: functional, cell-based; conditions: K562, 48 h
Mus musculus [10] = experiment: Toxicity in ICR mouse xenografted with mouse S180 cells assessed as effect on liver weight at 8.9 umol/kg; assay type: organism-based, CCRF S-180; conditions: in vivo; in short: as §1
Mus musculus [11] = experiment: Acute toxicity in ICR mouse assessed as jumping at 500 mg/kg, ip administered qd for 7 days; assay type: organism-based; set-up: dose 500 mg/kg, route intraperitoneal; conditions: in vivo, 168 h
CCRF S-180 [12] = experiment: Antiproliferative activity against mouse S180 cells after 48 hrs by MTT assay; assay type: functional, cell-based; conditions: CCRF S-180, 48 h
Mus musculus [13] = experiment: Acute toxicity in ICR mouse assessed as supination at 500 mg/kg, ip administered qd for 7 days; assay type: organism-based; set-up: dose 500 mg/kg, route intraperitoneal; conditions: in vivo, 168 h
Mus musculus [14] = experiment: Acute toxicity in ICR mouse assessed as mortality at 500 mg/kg, ip administered qd for 7 days; assay type: organism-based; set-up: dose 500 mg/kg, route intraperitoneal; conditions: in vivo, 168 h
Mus musculus [15] = experiment: Acute toxicity in ICR mouse assessed as tremors at 500 mg/kg, ip administered qd for 7 days; assay type: organism-based; set-up: dose 500 mg/kg, route intraperitoneal; conditions: in vivo, 168 h
Mus musculus [16] = experiment: Toxicity in ICR mouse xenografted with mouse S180 cells assessed as effect on kidney weight at 2 umol/kg; assay type: organism-based, CCRF S-180; conditions: in vivo
CCRF S-180 [17] = experiment: Antitumor activity against mouse S180 cells xenografted in ICR mouse assessed as tumor growth inhibition at 0.89 umol/kg, ip administered 1 day after tumor inoculation qd for 7 days; assay type: functional; conditions: CCRF S-180, ip, read-out: GI; in short: as §2
Mus musculus [18] = experiment: Toxicity in ICR mouse xenografted with mouse S180 cells assessed as increase in body weight at 2 umol/kg; assay type: organism-based, CCRF S-180; conditions: in vivo
Mus musculus [19] = experiment: Toxicity in ICR mouse xenografted with mouse S180 cells assessed as effect on liver weight at 2 umol/kg; assay type: organism-based, CCRF S-180; conditions: in vivo
Mus musculus [20] = experiment: Toxicity in ICR mouse xenografted with mouse S180 cells assessed as increase in spleen index at 2 umol/kg; assay type: organism-based, CCRF S-180; conditions: in vivo
Mus musculus [21] = experiment: Toxicity in ICR mouse xenografted with mouse S180 cells assessed as effect on brain weight at 2 umol/kg; assay type: organism-based, CCRF S-180; conditions: in vivo
CCRF S-180 [22] = experiment: Antitumor activity against mouse S180 cells xenografted in ICR mouse assessed as tumor growth inhibition at 0.089 umol/kg, ip qd administered 1 day after tumor inoculation for 7 days; assay type: functional; conditions: CCRF S-180, ip, read-out: GI; in short: as §2

Compound | IC50 (HepG2) [µM] | Activity (Mus musculus [1]) [g] | Activity (Mus musculus [2]) | inhibition in vivo at 8.9 µmol/kg (CCRF S-180 [3]) [%] | Activity (Mus musculus [4]) | Activity (Mus musculus [5]) | Activity (Mus musculus [6]) [g] | Activity (Mus musculus [7]) | LD50 [8] [mg/kg] | IC50 (H22) [µM] | Activity (Mus musculus [9]) [g] | IC50 (B16) [µM] | IC50 (K562) [µM] | Activity (Mus musculus [10]) [g] | Activity (Mus musculus [11]) | IC50 (CCRF S-180 [12]) [µM] | Activity (Mus musculus [13]) | Activity (Mus musculus [14]) | Activity (Mus musculus [15]) | Activity (Mus musculus [16]) [g] | other results
N[C@@H](Cc1c[nH]c2ccccc12)C(=O)N[C@@H](Cc1c[nH]c2ccccc12)C(=O)N1CCC[C@H]1C(=O)OCc1ccccc1 (H-Trp-Trp-Pro-OBn) | 14.7 | 0.27 | Non-toxic | 58 | 8.01 | Non-toxic | 10.24 | Non-toxic | > 500 | 15.5 | 0.15 | 17.2 | 12.9 | 1.81 | Non-toxic | 12.5 | Non-toxic | Non-toxic | Non-toxic | – | –
N[C@@H](Cc1c[nH]c2ccccc12)C(=O)N[C@@H](Cc1c[nH]c2ccccc12)C(=O)N[C@@H](CO)C(=O)OCc1ccccc1 (H-Trp-Trp-Ser-OBn) | 46.6 | 0.28 | Non-toxic | 18.1 | 7.59 | Non-toxic | 9.95 | Non-toxic | > 500 | 46.3 | 0.16 | 54.3 | 41.6 | 1.73 | Non-toxic | 41.2 | Non-toxic | Non-toxic | Non-toxic | – | –
C[C@@H](O)[C@H](NC(=O)[C@H](Cc1c[nH]c2ccccc12)NC(=O)[C@@H](N)Cc1c[nH]c2ccccc12)C(=O)OCc1ccccc1 (H-Trp-Trp-Thr-OBn) | 13.7 | 0.3 | Non-toxic | 61.2 | 8.21 | Non-toxic | 9.99 | Non-toxic | > 500 | 14 | 0.15 | 16 | 12 | 1.81 | Non-toxic | 11.8 | Non-toxic | Non-toxic | Non-toxic | – | –
N[C@@H](Cc1c[nH]c2ccccc12)C(=O)N[C@@H](Cc1c[nH]c2ccccc12)C(=O)N[C@@H](Cc1ccc(O)cc1)C(=O)OCc1ccccc1 (H-Trp-Trp-Tyr-OBn) | 43.2 | 0.27 | Non-toxic | 20.2 | 7.5 | Non-toxic | 9.76 | Non-toxic | > 500 | 39.6 | 0.16 | 36 | 45.7 | 1.78 | Non-toxic | 36 | Non-toxic | Non-toxic | Non-toxic | – | –
Nc1ccn([C@@H]2O[C@H](CO)[C@@H](O)[C@@H]2O)c(=O)n1 [CYTARABINE] | 26.2 | – | – | 31.9 | – | – | – | – | – | 26 | – | 30.6 | 24.3 | – | – | 25.4 | – | – | – | 0.16 | inhibition in vivo at 0.89 µmol/kg (CCRF S-180 [17]): 20.6%; Activity (Mus musculus [18]): 7.12 g; Activity (Mus musculus [19]): 1.62 g; Activity (Mus musculus [20]): 7.5; Activity (Mus musculus [21]): 0.29 g; inhibition in vivo at 0.089 µmol/kg (CCRF S-180 [22]): 7.86%
COc1cccc2c1C(=O)c1c(O)c3c(c(O)c1C2=O)C[C@@](O)(C(=O)CO)C[C@@H]3O[C@H]1C[C@H](N)[C@H](O)[C@H](C)O1 [DOXORUBICIN] | 17.5 | – | – | 48.2 | – | – | – | – | – | 36.5 | – | 21.5 | 17.2 | – | – | 29.2 | – | – | – | 0.15 | Activity (Mus musculus [18]): 6.12 g; Activity (Mus musculus [19]): 1.61 g; Activity (Mus musculus [20]): 7.31; Activity (Mus musculus [21]): 0.25 g
